# Assays:
# Rattus norvegicus [1] = assay: Percent change of arterial blood pressure in spontaneously hypertensive rats at the dose of 3 mg/kg (p.o.) after 24 hr (control BP(mm Hg)=221); type: functional; settings: route oral
# Canis familiaris [2] = assay: Diuretic activity was evaluated by measuring amount of Cl- during 0-6 hr in urine of normotensive saline loaded dogs at 0.03mg/kg, po; type: ADME, organism-based, Canis lupus familiaris; settings: dog, in vivo
# Method in brief: (§1)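 Conscious female dogs, each given one oral dose per experiment. Urine and heparinized venous plasma were taken at each collection time. Urine was centrifuged and chilled, and plasma was separated within 30 min. Both were assayed for Na+, K+, Cl−, urate and glucose. Results are mean excretion in mequiv kg−1 (6 h)−1, with at least two dogs per dose.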
# Canis familiaris [3] = assay: Diuretic activity was evaluated by measuring amount of Na+ during 0-6 hr in urine of normotensive saline loaded dogs at 0.1 mg/kg, po; type: ADME, organism-based, Canis lupus familiaris; set-up: dose 0.1 mg/kg, route oral; settings: dog, in vivo
# Method in brief: (§2)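 Conscious dogs, each given a single oral dose per experiment, with at least two dogs per dose. Urine volume is measured; aliquots are centrifuged and chilled. Heparinized venous blood (4 mL) is drawn at each urine collection. Urine and plasma are analyzed for Na+, K+, Cl−, urate and glucose. Result is mean Na+ excretion in mequiv kg−1 (6 h)−1.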
# Rattus norvegicus [4] = assay: Diuretic activity was evaluated by measuring amount of K+ during 0-6 h in urine of normotensive saline loaded rats at 100.0 mg/kg, po; type: ADME, organism-based; set-up: dose 100 mg/kg, route oral; settings: in vivo
# Method in brief: (§3)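 Male Sprague–Dawley rats (275–375 g), fed and watered ad libitum before testing but not during it, eight per group. Compound in 0.2% methylcellulose/water given orally at 2 mL/kg, immediately followed by a 0.9% saline load equal to 5% of body weight. Rats were kept in individual metabolism cages. Urine was sampled at 2, 6 and 24 h for volume, Na+, K+, Cl−, uric acid and osmolality.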
# Rattus norvegicus [5] = assay: Diuretic activity was evaluated by measuring amount of Cl- during 0-6 hr in urine of normotensive saline loaded rats at 10.0mg/kg, po; type: ADME, organism-based; settings: in vivo, 10 mg/kg; method in brief: as §3
# Rattus norvegicus [6] = assay: Diuretic activity was evaluated by measuring amount of Cl- during 0-6 hr in urine of normotensive saline loaded rats at 0.1 mg/kg, po; type: ADME, organism-based; set-up: dose 0.1 mg/kg, route oral; settings: in vivo; method in brief: as §3
# Canis familiaris [7] = assay: Diuretic activity was evaluated by measuring amount of Cl- during 0-6 hr in urine of normotensive saline loaded dogs at 0.1 mg/kg, po; type: ADME, organism-based, Canis lupus familiaris; set-up: dose 0.1 mg/kg, route oral; settings: dog, in vivo; method in brief: as §1
# Rattus norvegicus [8] = assay: Percent change of arterial blood pressure in spontaneously hypertensive rats at the dose of 10 mg/kg (p.o.) after 6 hr (control BP(mm Hg)=219); type: functional; settings: route oral
# Rattus norvegicus [9] = assay: Diuretic activity was evaluated by measuring amount of K+ during 0-6 hr in urine of normotensive saline loaded rats at 3.0mg/kg, po; type: ADME, organism-based; settings: in vivo, 3 mg/kg
# Method in brief: (§4)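 Male normotensive Sprague–Dawley rats (275–375 g), eight per group. Test compound or vehicle (0.2% methylcellulose in water, 2 mL/kg) is given by mouth, followed at once by a 0.9% saline load equal to 5% of body weight. Rats are housed in metabolism cages without food or water. Urine is collected at 2, 6 and 24 h and assayed for Na+, K+, Cl−, uric acid and osmolality.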
# Canis familiaris [10] = assay: Diuretic activity was evaluated by measuring amount of K+ during 0-6 h in urine of normotensive saline loaded dogs at 1.0 mg/kg, po; type: ADME, organism-based, Canis lupus familiaris; set-up: dose 1 mg/kg, route oral; settings: dog, in vivo; method in brief: as §1
# Canis familiaris [11] = assay: Diuretic activity was evaluated by measuring amount of Na+ during 0-6 h in urine of normotensive saline loaded dogs at 10.0mg/kg, po; type: ADME, organism-based, Canis lupus familiaris; settings: dog, in vivo, 10 mg/kg; method in brief: as §2
# Rattus norvegicus [12] = assay: Percent change of arterial blood pressure in spontaneously hypertensive rats at the dose of 3 mg/kg (p.o.) after 6 hr (control BP(mm Hg)=221); type: functional; settings: route oral
# [13] = Diuretic activity was evaluated by measuring amount of Na+ during 0-6 hr in urine of normotensive […] monkey at 30mg/kg, po; type: ADME, organism-based; settings: simiiformes, in vivo
# Method in brief: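 Male and female cynomolgus monkeys, fasted 16–18 h with water until dosing, six per dose. Compound or vehicle is given through a nasogastric tube, then a 50 mL/kg water load. No food or water for 6 h in metabolism cages. Urine is collected at 0–1, 1–2, 2–4 and 4–6 h and analyzed for electrolytes, uric acid and glucose.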
# Rattus norvegicus [14] = assay: Percent change of arterial blood pressure in spontaneously hypertensive rats at the dose of 1 mg/kg (p.o.) after 6 hr (control BP(mm Hg)=215); type: functional; settings: route oral
# Canis familiaris [15] = assay: Diuretic activity was evaluated by measuring amount of Cl- during 0-6 h in urine of normotensive saline loaded dogs at 10.0 mg/kg, po; type: ADME, organism-based, Canis lupus familiaris; set-up: dose 10 mg/kg, route oral; settings: dog, in vivo; method in brief: as §1
# Canis familiaris [16] = assay: Diuretic activity was evaluated by measuring amount of K+ during 0-6 hr in urine of normotensive saline loaded dogs at 10.0mg/kg, po; type: ADME, organism-based, Canis lupus familiaris; settings: dog, in vivo, 10 mg/kg; method in brief: as §1
# [17] = Diuretic activity was evaluated by measuring amount of K+ during 0-6 hr in urine of normotensive […] monkey at 30mg/kg, po; type: ADME, organism-based; settings: simiiformes, in vivo
# Method in brief: (§5)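 Male and female cynomolgus monkeys, fasted 16–18 h with water until dosing, six per dose. Compound or vehicle was given by pediatric nasogastric tube, followed at once by a 50 mL/kg water load. Monkeys were kept in metabolism cages without food or water for 6 h. Urine was collected at 0–1, 1–2, 2–4 and 4–6 h, and volume, electrolytes, uric acid and glucose were measured.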
# Canis familiaris [18] = assay: Diuretic activity was evaluated by measuring amount of Na+ during 0-6 hr in urine of normotensive saline loaded dogs at 3.0mg/kg, po; type: ADME, organism-based, Canis lupus familiaris; settings: dog, in vivo, 3 mg/kg; method in brief: as §2
# Rattus norvegicus [19] = assay: Diuretic activity was evaluated by measuring amount of Cl- during 0-6 hr in urine of normotensive saline loaded rats at 3.0mg/kg, po; type: ADME, organism-based; settings: in vivo, 3 mg/kg; method in brief: as §3
# Rattus norvegicus [20] = assay: Diuretic activity was evaluated by measuring amount of Na+ during 0-6 h in urine of normotensive saline loaded rats at 10.0 mg/kg, po; type: ADME, organism-based; set-up: dose 10 mg/kg, route oral; settings: in vivo; method in brief: as §4
# Canis familiaris [21] = assay: Diuretic activity was evaluated by measuring amount of Cl- during 0-6 h in urine of normotensive saline loaded dogs at 1.0 mg/kg, po; type: ADME, organism-based, Canis lupus familiaris; set-up: dose 1 mg/kg, route oral; settings: dog, in vivo; method in brief: as §1
# [22] = Diuretic activity was evaluated by measuring amount of Cl- during 0-6 h in urine of normotensive […] monkey at 3 mg/kg, po; type: ADME, organism-based; set-up: dose 3 mg/kg, route oral; settings: simiiformes, in vivo; method in brief: as §5
# Rattus norvegicus [23] = assay: Percent change of arterial blood pressure in spontaneously hypertensive rats at the dose of 1 mg/kg (p.o.) after […] (control BP(mm Hg)=215); type: functional; settings: route oral
# Canis familiaris [24] = assay: Diuretic activity was evaluated by measuring amount of K+ during 0-6 hr in urine of normotensive saline loaded dogs at 0.1 mg/kg, po; type: ADME, organism-based, Canis lupus familiaris; set-up: dose 0.1 mg/kg, route oral; settings: dog, in vivo; method in brief: as §1
# [25] = Diuretic activity was evaluated by measuring amount of Cl- during 0-6 h in urine of normotensive […] monkey at 10mg/kg, po; type: ADME, organism-based; settings: simiiformes, in vivo; method in brief: as §5
# Rattus norvegicus [26] = assay: Diuretic activity was evaluated by measuring amount of Cl- during 0-6 h in urine of normotensive saline loaded rats at 30.0 mg/kg, po; type: ADME, organism-based; set-up: dose 30 mg/kg, route oral; settings: in vivo; method in brief: as §3
# Rattus norvegicus [27] = assay: Percent change of arterial blood pressure in spontaneously hypertensive rats at the dose of 10 mg/kg (p.o.) after […] (control BP(mm Hg)=219); type: functional; settings: route oral
# Rattus norvegicus [28] = assay: Diuretic activity was evaluated by measuring amount of K+ during 0-6 h in urine of normotensive saline loaded rats at 1.0 mg/kg, po; type: ADME, organism-based; set-up: dose 1 mg/kg, route oral; settings: in vivo; method in brief: as §3
# Rattus norvegicus [29] = assay: Diuretic activity was evaluated by measuring amount of Na+ during 0-6 hr in urine of normotensive saline loaded rats at 0.1 mg/kg, po; type: ADME, organism-based; set-up: dose 0.1 mg/kg, route oral; settings: in vivo; method in brief: as §4
smiles,measurement,setting,value
CCOC(=O)COc1ccc(C(=O)c2ccc(O)c(CN)c2)c(Cl)c1Cl.Cl,Change,Rattus norvegicus [1],-14%
same,Diuretic activity,Canis familiaris [2],0.5 m equiv kg-1
same,Diuretic activity,Canis familiaris [3],0.7 m equiv kg-1
same,Diuretic activity,Rattus norvegicus [4],3.6 m equiv kg-1
same,Diuretic activity,Rattus norvegicus [5],16.4 m equiv kg-1
same,Diuretic activity,Rattus norvegicus [6],8.1 m equiv kg-1
same,Diuretic activity,Canis familiaris [7],1 m equiv kg-1
same,Change,Rattus norvegicus [8],-24%
same,Diuretic activity,Rattus norvegicus [9],3.8 m equiv kg-1
same,Diuretic activity,Canis familiaris [10],1.6 m equiv kg-1
same,Diuretic activity,Canis familiaris [11],6.3 m equiv kg-1
same,Change,Rattus norvegicus [12],-13%
same,Diuretic activity,[13],6.4 m equiv kg-1
same,Change,Rattus norvegicus [14],-11%
same,Diuretic activity,Canis familiaris [15],7 m equiv kg-1
same,Diuretic activity,Canis familiaris [16],1.7 m equiv kg-1
same,Diuretic activity,[17],1.5 m equiv kg-1
same,Diuretic activity,Canis familiaris [18],7.5 m equiv kg-1
same,Diuretic activity,Rattus norvegicus [19],16.3 m equiv kg-1
same,Diuretic activity,Rattus norvegicus [20],14 m equiv kg-1
same,Diuretic activity,Canis familiaris [21],6.2 m equiv kg-1
same,Diuretic activity,[22],5.3 m equiv kg-1
same,Change,Rattus norvegicus [23],-17%
same,Diuretic activity,Canis familiaris [24],0.6 m equiv kg-1
same,Diuretic activity,[25],7.2 m equiv kg-1
same,Diuretic activity,Rattus norvegicus [26],17.4 m equiv kg-1
same,Change,Rattus norvegicus [27],-31%
same,Diuretic activity,Rattus norvegicus [28],3 m equiv kg-1
same,Diuretic activity,Rattus norvegicus [29],6.6 m equiv kg-1
